In ChEMBL document CHEMBL4689842, “EUbOPEN Chemogenomics Library wave 1” (2021):

Tested on: HEK-293T
Assay: Multiplex assay against HEK293T;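 as to Population Tubulin-Different-Phenotype (%): share of the cells with healthy nuclei that show this phenotype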
Assay type: toxicity, cell-based
Conditions: human
In short: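 Cells stained live at seeding with Hoechst33342, BioTracker Green Microtubule Cytoskeleton Dye, MitoTracker Red and Annexin V Alexa Fluor 680 were imaged on a CQ1 microscope at 37°C and 5% CO2 after compound addition. Their classification by CellPathfinder machine-learning gating ran from Hoechst high-intensity objects versus normal cells, to healthy, pyknosed or fragmented nuclei among normal cells, to mitotic or apoptotic among pyknosed cells. Tubulin, mitochondrial-mass and membrane-permeability phenotypes are per cents of healthy-nucleus cells.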

[1] = 12 h, 1 µM, compound concentration 1 uM, replicate 1
[2] = 12 h, 1 µM, compound concentration 1 uM, replicate 2
[3] = 12 h, 10 µM, compound concentration 10 uM, replicate 1
[4] = 12 h, 10 µM, compound concentration 10 uM, replicate 2
[5] = 24 h, 1 µM, compound concentration 1 uM, replicate 1
[6] = 24 h, 1 µM, compound concentration 1 uM, replicate 2
[7] = 24 h, 10 µM, compound concentration 10 uM, replicate 1
[8] = 24 h, 10 µM, compound concentration 10 uM, replicate 2
[9] = 48 h, 1 µM, compound concentration 1 uM, replicate 1
[10] = 48 h, 1 µM, compound concentration 1 uM, replicate 2
[11] = 48 h, 10 µM, compound concentration 10 uM, replicate 1
[12] = 48 h, 10 µM, compound concentration 10 uM, replicate 2

CCOc1cc(C(=O)N2CCC(N3CCN(C)CC3)CC2)ccc1Nc1ncc2c(n1)N(C1CCCC1)c1ccccc1C(=O)N2C
Population Apoptotic (%) [1]: 61%
Population Fragmented Nuclei (%) [1]: 16%
Population Hoechst High Intensity Objects (%) [1]: 18%
Population Membrane Permeable-Phenotype (%) [1]: 5%
Population Mitochondria Different-Phenotype (%) [1]: 93%
Population Mitotic Cells (%) [1]: 38%
Population Normal (%) [1]: 81%
Population Pyknosed Nuclei (%) [1]: 57%
Population Tubulin-Different-Phenotype (%) [1]: 81%
Total Cell Count [1]: 371
Population Apoptotic (%) [2]: 60%
Population Fragmented Nuclei (%) [2]: 4%
Population Healthy Nuclei (%) [2]: 25%
Population Hoechst High Intensity Objects (%) [2]: 5%
Population Membrane Permeable-Phenotype (%) [2]: 9%
Population Mitochondria Different-Phenotype (%) [2]: 88%
Population Mitotic Cells (%) [2]: 39%
Population Normal (%) [2]: 94%
Population Pyknosed Nuclei (%) [2]: 70%
Population Tubulin-Different-Phenotype (%) [2]: 79%
Total Cell Count [2]: 178
Population Apoptotic (%) [3]: 83%
Population Fragmented Nuclei (%) [3]: 8%
Population Healthy Nuclei (%) [3]: 12%
Population Hoechst High Intensity Objects (%) [3]: 15%
Population Mitochondria Different-Phenotype (%) [3]: 95%
Population Mitotic Cells (%) [3]: 16%
Population Normal (%) [3]: 84%
Population Pyknosed Nuclei (%) [3]: 79%
Population Tubulin-Different-Phenotype (%) [3]: 60%
Total Cell Count [3]: 215
Population Apoptotic (%) [4]: 92%
Population Fragmented Nuclei (%) [4]: 5%
Population Healthy Nuclei (%) [4]: 6%
Population Hoechst High Intensity Objects (%) [4]: 7%
Population Membrane Permeable-Phenotype (%) [4]: 0%
Population Mitochondria Different-Phenotype (%) [4]: 100%
Population Mitotic Cells (%) [4]: 7%
Population Normal (%) [4]: 92%
Population Pyknosed Nuclei (%) [4]: 88%
Population Tubulin-Different-Phenotype (%) [4]: 16%
Total Cell Count [4]: 216
Population Apoptotic (%) [5]: 63%
Population Fragmented Nuclei (%) [5]: 19%
Population Hoechst High Intensity Objects (%) [5]: 19%
Population Membrane Permeable-Phenotype (%) [5]: 3%
Population Mitochondria Different-Phenotype (%) [5]: 96%
Population Mitotic Cells (%) [5]: 36%
Population Normal (%) [5]: 80%
Population Pyknosed Nuclei (%) [5]: 54%
Population Tubulin-Different-Phenotype (%) [5]: 83%
Total Cell Count [5]: 391
Population Apoptotic (%) [6]: 66%
Population Fragmented Nuclei (%) [6]: 4%
Population Healthy Nuclei (%) [6]: 26%
Population Hoechst High Intensity Objects (%) [6]: 3%
Population Membrane Permeable-Phenotype (%) [6]: 5%
Population Mitochondria Different-Phenotype (%) [6]: 92%
Population Mitotic Cells (%) [6]: 33%
Population Normal (%) [6]: 96%
Population Pyknosed Nuclei (%) [6]: 69%
Population Tubulin-Different-Phenotype (%) [6]: 75%
Total Cell Count [6]: 204
Population Apoptotic (%) [7]: 91%
Population Fragmented Nuclei (%) [7]: 15%
Population Healthy Nuclei (%) [7]: 4%
Population Hoechst High Intensity Objects (%) [7]: 19%
Population Membrane Permeable-Phenotype (%) [7]: 0%
Population Mitochondria Different-Phenotype (%) [7]: 100%
Population Mitotic Cells (%) [7]: 8%
Population Normal (%) [7]: 80%
Population Pyknosed Nuclei (%) [7]: 80%
Population Tubulin-Different-Phenotype (%) [7]: 37%
Total Cell Count [7]: 206
Population Apoptotic (%) [8]: 93%
Population Fragmented Nuclei (%) [8]: 6%
Population Healthy Nuclei (%) [8]: 18%
Population Hoechst High Intensity Objects (%) [8]: 11%
Population Mitochondria Different-Phenotype (%) [8]: 97%
Population Mitotic Cells (%) [8]: 6%
Population Normal (%) [8]: 88%
Population Pyknosed Nuclei (%) [8]: 74%
Population Tubulin-Different-Phenotype (%) [8]: 21%
Total Cell Count [8]: 222
Population Apoptotic (%) [9]: 64%
Population Fragmented Nuclei (%) [9]: 22%
Population Healthy Nuclei (%) [9]: 31%
Population Hoechst High Intensity Objects (%) [9]: 20%
Population Mitochondria Different-Phenotype (%) [9]: 91%
Population Mitotic Cells (%) [9]: 35%
Population Normal (%) [9]: 79%
Population Pyknosed Nuclei (%) [9]: 46%
Population Tubulin-Different-Phenotype (%) [9]: 65%
Total Cell Count [9]: 400
Population Apoptotic (%) [10]: 58%
Population Fragmented Nuclei (%) [10]: 8%
Population Healthy Nuclei (%) [10]: 48%
Population Hoechst High Intensity Objects (%) [10]: 5%
Population Membrane Permeable-Phenotype (%) [10]: 0%
Population Mitochondria Different-Phenotype (%) [10]: 72%
Population Mitotic Cells (%) [10]: 41%
Population Normal (%) [10]: 94%
Population Pyknosed Nuclei (%) [10]: 43%
Population Tubulin-Different-Phenotype (%) [10]: 63%
Total Cell Count [10]: 239
Population Apoptotic (%) [11]: 90%
Population Fragmented Nuclei (%) [11]: 23%
Population Healthy Nuclei (%) [11]: 2%
Population Hoechst High Intensity Objects (%) [11]: 20%
Population Membrane Permeable-Phenotype (%) [11]: 0%
Population Mitotic Cells (%) [11]: 9%
Population Normal (%) [11]: 79%
Population Pyknosed Nuclei (%) [11]: 74%
Population Tubulin-Different-Phenotype (%) [11]: 75%
Total Cell Count [11]: 233
Population Apoptotic (%) [12]: 98%
Population Fragmented Nuclei (%) [12]: 13%
Population Healthy Nuclei (%) [12]: 11%
Population Hoechst High Intensity Objects (%) [12]: 10%
Population Membrane Permeable-Phenotype (%) [12]: 5%
Population Mitochondria Different-Phenotype (%) [12]: 100%
Population Mitotic Cells (%) [12]: 1%
Population Normal (%) [12]: 90%
Population Pyknosed Nuclei (%) [12]: 75%
Population Tubulin-Different-Phenotype (%) [12]: 50%
Total Cell Count [12]: 200
